Experimental data as given in ChEMBL document CHEMBL4715702, “Overcoming multidrug resistance by targeting mitochondria with NO-donating doxorubicins” (Bioorg Med Chem, 2016).
The source made the active and inactive calls. The calls are words filed in the database; no cut-off is given here.

Key:
[1] = Prodrug release in human HT-29 cells assessed as increase in NO level by measuring induction of P-glycoprotein nitration in plasma membrane at 5 uM incubated for 24 hrs by western blot analysis; format: cell membranes, Cell membrane; conditions: ht-29, 24 h
How it was run: (§1)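 Cells 24 h with 5 µmol/L compound. Plasma-membrane proteins isolated by surface biotinylation, 50 µg run on SDS-PAGE, probed for Pgp with pancadherin loading control; nitration detected by Western blot, peroxidase secondary and chemiluminescence. Representative of three experiments.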

[2] = Prodrug release in human HT-29 cells assessed as increase in NO level by measuring nitrite release at 5 uM incubated for 24 hrs by spectrophotometric analysis; format: ADME, cell-based; conditions: ht-29, 24 h
How it was run: (§2)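 After 24 h culture with 5 µmol/L compound, medium mixed 1:1 with Griess reagent, 10 min 37°C in dark, absorbance 540 nm. Cell-free blank subtracted; nitrite expressed as nmol/mg cell protein. HT29/dx maintained in 200 nmol/L DOXO. Triplicate, mean ± SD (n = 3).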

[3] = Prodrug release in human HT-29 cells assessed as increase in NO level by measuring plasma membrane associated MRP1/BCRP nitration mediated drug uptake at 5 uM incubated for 24 hrs by spectrofluorometric analysis; format: ADME, cell membranes; conditions: ht-29, 24 h
How it was run: (§3)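 Cells 24 h with 5 µmol/L compound; DOXO in whole-cell lysates measured fluorimetrically (ex 475/em 553 nm), cell-free blank subtracted, converted to nmol DOXO/mg protein by calibration curve. Triplicate, mean ± SD.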

[4] = Prodrug release in doxorubicin-resistant human HT-29 cells assessed as increase in NO level by measuring plasma membrane associated MRP1/BCRP nitration mediated drug uptake at 5 uM incubated for 24 hrs by spectrofluorometric analysis; format: ADME, cell membranes; conditions: ht-29, 24 h; how it was run: as §3
[5] = Prodrug release in human HT-29 cells assessed as increase in NO level by measuring mitochondria associated MRP1/BCRP nitration mediated drug uptake at 5 uM incubated for 24 hrs by spectrofluorometric analysis; format: ADME; conditions: ht-29, 24 h
How it was run: (§4)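 Cells 24 h with 5 µmol/L compound; mitochondrial fractions isolated (porin check by immunoblot), DOXO measured fluorimetrically (ex 475/em 553 nm) with blank subtraction and calibration curve; expressed as nmol DOXO/mg mitochondrial protein. Triplicate, mean ± SD.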

[6] = Prodrug release in doxorubicin-resistant human HT-29 cells assessed as increase in NO level by measuring mitochondria associated MRP1/BCRP nitration mediated drug uptake at 5 uM incubated for 24 hrs by spectrofluorometric analysis; format: ADME; conditions: ht-29, 24 h; how it was run: as §4
[7] = system: H9c2; experiment: Cardiotoxicity against rat H9c2 cells assessed as LDH release at 5 uM incubated for 24 hrs; format: toxicity, cell-based; conditions: h9c2, 24 h
How it was run: (§5)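 Extracellular medium spun 12,000 × g 5 min; cells detached, sonicated in 82.3 mmol/L triethanolamine phosphate-HCl pH 7.6. LDH activity read in medium and lysate at 340 nm over 6 min, as µmol NADH oxidized/min/dish; extracellular LDH given as % of total dish activity. Compounds from DMSO stock, 5 µM final, 1% DMSO; controls 1% DMSO. Triplicate, mean ± SD.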

[8] = system: HT-29; experiment: Upregulation of iNOS protein expression in human HT-29 cells; format: functional, cell-based
How it was run: (§6)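 HT29 and HT29/dx cells incubated 24 h with compound or fresh medium; lysed in MLB buffer pH 7.5, sonicated, centrifuged 13,000 x g 10 min 4°C; iNOS detected in whole-cell lysate by Western blotting.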

[9] = system: HT-29; experiment: Upregulation of iNOS protein expression in doxorubicin-resistant human HT-29 cells; format: functional, cell-based; how it was run: as §6
[10] = Prodrug release in doxorubicin-resistant human HT-29 cells assessed as increase in NO level by measuring induction of P-glycoprotein nitration in plasma membrane at 5 uM incubated for 24 hrs by western blot analysis; format: cell membranes, Cell membrane; conditions: ht-29, 24 h; how it was run: as §1
[11] = Prodrug release in doxorubicin-resistant human HT-29 cells assessed as increase in NO level by measuring nitrite release at 5 uM incubated for 24 hrs by spectrophotometric analysis; format: ADME, cell-based; conditions: ht-29, 24 h; how it was run: as §2
[12] = system: HT-29; experiment: Cytotoxicity against doxorubicin-resistant human HT-29 cells assessed as LDH release at 5 uM incubated for 24 hrs; format: functional, cell-based; how it was run: as §5
[13] = system: HT-29; experiment: Cytotoxicity against human HT-29 cells assessed as LDH release at 5 uM incubated for 24 hrs; format: functional, cell-based; how it was run: as §5
[14] = Stability of the compound assessed as human serum esterase-mediated compound hydrolysis by measuring half life at 100 uM by RP-HPLC analysis; format: ADME, cell-free
How it was run: (§7)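 Compound from 10 mM DMSO stock added to human male AB serum preheated to 37 °C, 100 µM final, incubated at 37 ± 0.5 °C. Aliquots deproteinized with acetonitrile/0.1% HCOOH, centrifuged, filtered. Parent and degradation products quantified by RP-HPLC (234 and 480 nm) against 1–100 µM calibration. At least triplicate.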

[15] = system: HT-29; experiment: Induction of apoptosis in doxorubicin-resistant human HT29 cells assessed as activation of caspase 3 using DEVD-AMC substrate at 5 uM incubated for 24 hrs by fluorescence based assay; format: functional, cell-based
How it was run: (§8)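 Cells 24 h in 5 µmol/L compound or fresh medium, lysed in HEPES/KOH buffer pH 7.5. 20 µg lysate incubated 1 h at 37°C with 20 µmol/L LEHD-AMC (caspase 9) or DEVD-AMC (caspase 3) in HEPES/CHAPS/sucrose/DTT buffer pH 7.5. Stopped with ice-cold 0.1% TCA; AMC fluorescence ex 380/em 460 nm, converted to nmol AMC/µg protein via AMC standards. Triplicate.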

[16] = system: HT-29; experiment: Induction of apoptosis in human HT29 cells assessed as activation of caspase 3 using DEVD-AMC substrate at 5 uM incubated for 24 hrs by fluorescence based assay; format: functional, cell-based; how it was run: as §8
[17] = system: HT-29; experiment: Induction of apoptosis in doxorubicin-resistant human HT29 cells assessed as activation of caspase 9 using LEHD-AMC substrate at 5 uM incubated for 24 hrs by fluorescence based assay; format: functional, cell-based; how it was run: as §8
[18] = system: HT-29; experiment: Induction of apoptosis in human HT29 cells assessed as activation of caspase 9 using LEHD-AMC substrate at 5 uM incubated for 24 hrs by fluorescence based assay; format: functional, cell-based; how it was run: as §8
[19] = Prodrug release in human HT-29 cells assessed as increase in NO level by measuring induction of P-glycoprotein nitration in mitochondria at 5 uM incubated for 24 hrs by western blot analysis; conditions: ht-29, 24 h
How it was run: (§9)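 Cells 24 h with 5 µmol/L compound. Mitochondrial extracts, 10 µg protein, run on SDS-PAGE and probed for Pgp, porin as loading control; nitration detected by Western blot with peroxidase secondary and chemiluminescence. Representative of three experiments.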

[20] = Prodrug release in doxrubicin-resistant human HT-29 cells assessed as increase in NO level by measuring induction of P-glycoprotein nitration in mitochondria at 5 uM incubated for 24 hrs by western blot analysis; conditions: ht-29, 24 h; how it was run: as §9
[21] = Stability of the compound assessed as human serum esterase-mediated compound hydrolysis by measuring parent compound remaining at 100 uM measured after 24 hrs by RP-HPLC analysis; format: ADME, cell-free; conditions: read-out: Stabilty; how it was run: as §7

Structure (SMILES) | Activity [1] | Drug metabolism [2] | Drug uptake [3] | Drug uptake [4] | Activity [10] | Drug metabolism [11] | half-life at 100 µM [14] [h] | Activity [19] | Activity [20] | Activity [7] | Activity [8] | Activity [9] | Activity [15] | Activity [16] | Activity [17] | Activity [18] | other results
COc1cccc2c1C(=O)c1c(O)c3c(c(O)c1C2=O)C[C@@](O)(C(=O)COC(=O)c1ccc(CC(CO[N+](=O)[O-])O[N+](=O)[O-])cc1)C[C@@H]3O[C@H]1C[C@H](N)[C@H](O)[C@H](C)O1 (stereo partly drawn) | Not Active | Metabolite_Detected | Active | Active | Not Active | Metabolite_Detected | 16 |  |  | Non-Toxic | Active | Active | Active | Active | Active | Active | Activity [12]: Active; Activity [13]: Active; Drug uptake [5]: Active; Drug uptake [6]: Active
COc1cccc2c1C(=O)c1c(O)c3c(c(O)c1C2=O)C[C@@](O)(C(=O)COC(=O)c1ccc(OCC(CO[N+](=O)[O-])O[N+](=O)[O-])cc1)C[C@@H]3O[C@H]1C[C@H](N)[C@H](O)[C@H](C)O1.Cl (stereo partly drawn) | Not Active | Metabolite_Detected | Active | Active | Not Active | Metabolite_Detected | 34.7 | Not Active | Not Active |  |  |  | inactive | inactive | inactive | inactive | 
COc1cccc2c1C(=O)c1c(O)c3c(c(O)c1C2=O)C[C@@](O)(C(=O)COC(=O)c1ccc(Oc2no[n+]([O-])c2S(=O)(=O)c2ccccc2)cc1)C[C@@H]3O[C@H]1C[C@H](N)[C@H](O)[C@H](C)O1.Cl |  | Metabolite_Detected |  |  |  | Metabolite_Detected | > 24 |  |  | Non-Toxic | Active | Active | Active | Active | Active | Active | Activity [12]: Active; Activity [13]: Active; remaining at 24 h, 100 µM [21]: 73.5%
COc1cccc2c1C(=O)c1c(O)c3c(c(O)c1C2=O)C[C@@](O)(C(=O)COC(=O)c1ccc(C(=O)OCO/N=[N+](\[O-])N2CCCC2)cc1)C[C@@H]3O[C@H]1C[C@H](N)[C@H](O)[C@H](C)O1.Cl |  | Metabolite_Detected | Not Active |  |  | Metabolite_Detected | 2.8 | Not Active | Not Active |  |  |  | inactive | inactive | inactive | inactive | Activity [4]: Not Active

Second part, led by results:

Activity [1] | Drug metabolism [2] | Drug uptake [3] | Drug uptake [4] | Activity [10] | Drug metabolism [11] | half-life at 100 µM [14] [h] | Activity [19] | Activity [20] | Structure (SMILES) | Activity [7] | Activity [8] | Activity [9] | Activity [15] | Activity [16] | Activity [17] | Activity [18] | other results
Not Active | Metabolite_Detected | Active | Not Active |  |  |  |  |  | COc1cccc2c1C(=O)c1c(O)c3c(c(O)c1C2=O)C[C@@](O)(C(=O)CO)C[C@@H]3O[C@H]1C[C@H](N)[C@H](O)[C@H](C)O1 [DOXORUBICIN] | Toxic | Active | inactive |  |  |  |  | Drug uptake [5]: Active; Drug uptake [6]: Not Active
 | Metabolite_Detected | Active | Active | Not Active | Metabolite_Detected | 4.9 |  |  | COc1cccc2c1C(=O)c1c(O)c3c(c(O)c1C2=O)C[C@@](O)(C(=O)COC(=O)CCCCCO[N+](=O)[O-])C[C@@H]3O[C@H]1C[C@H](N)[C@H](O)[C@H](C)O1.Cl |  |  |  |  |  |  |  | 
Not Active | Metabolite_Detected | Active | Active | Not Active | Metabolite_Detected | 26.7 | Not Active | Not Active | COc1cccc2c1C(=O)c1c(O)c3c(c(O)c1C2=O)C[C@@](O)(C(=O)COC(=O)c1ccc(OCCCO[N+](=O)[O-])cc1)C[C@@H]3O[C@H]1C[C@H](N)[C@H](O)[C@H](C)O1.Cl |  |  |  | inactive | inactive | inactive | inactive | 
 | Metabolite_Detected |  |  |  | Metabolite_Detected | 6 |  |  | COc1cccc2c1C(=O)c1c(O)c3c(c(O)c1C2=O)C[C@@](O)(C(=O)COC(=O)CCCC(CO[N+](=O)[O-])O[N+](=O)[O-])C[C@@H]3O[C@H]1C[C@H](N)[C@H](O)[C@H](C)O1.Cl (stereo partly drawn) |  |  |  | inactive | inactive | inactive | inactive | 
Not Active | Metabolite_Detected | Active | Active | Not Active | Metabolite_Detected | 24.6 | Not Active | Not Active | COc1cccc2c1C(=O)c1c(O)c3c(c(O)c1C2=O)C[C@@](O)(C(=O)COC(=O)c1ccc(CCCO[N+](=O)[O-])cc1)C[C@@H]3O[C@H]1C[C@H](N)[C@H](O)[C@H](C)O1.Cl |  |  |  | inactive | inactive | inactive | inactive | 
